Data reported in paper PMC5844354 (Chembiochem : a European journal of chemical biology, 2018).
Values belong to the molecule of their own block, whether it stands above or below them.

Legend:
Fis1 [1] = molecular target: T1, Fis1 (Homo sapiens, UniProt Q9Y3D6); format: binding; details: for binding to Fis1 in library screen: 1 mM fragment, 352-fragment library screen; for nonspecific NMR crosspeak broadening of Fis1: 1 mM compound, 50 μM 15N-Fis1, SOFAST-HMQC
T1 sequence (Q9Y3D6 1-125): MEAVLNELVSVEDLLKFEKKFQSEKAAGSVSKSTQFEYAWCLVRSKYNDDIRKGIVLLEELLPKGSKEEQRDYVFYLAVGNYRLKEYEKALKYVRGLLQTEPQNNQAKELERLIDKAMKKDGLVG
How it was run: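 Human Fis1 cytosolic domain (residues 1–125), His₆-SUMO fusion, expressed in ¹⁵N minimal medium and Ni-affinity purified. Buffer was 50 mM sodium phosphate pH 7.0, 175 mM NaCl, 2 mM DTT, 10% D₂O. Library screen: 352 fragments pooled six per sample, 1 mM each, 97 μM protein, 3% [D₆]DMSO, hits at +1 σ. Follow-up: single fragments at 1 mM with 50 μM protein. ¹H,¹⁵N SOFAST-HMQC at 25°C.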

Fis1 [2] = molecular target: T1, Fis1; test: Mass spectrometry of Fis1 with interfering compounds; details: from apo Fis1 14 487.2 Da; suggests direct chemical modification
BRD4(BD2) = BRD4(BD2) (Homo sapiens, UniProt O60885); test: NMR titration; format: binding
[3] = molecular target: first bromodomain of BRD4; details: cited from earlier work
CXCL12 = CXCL12 (Homo sapiens, UniProt P48061); test: 2D protein-detected NMR of individual compounds at 1 mM against 15N-CXCL12; format: binding; details: 1 mM compound, 100 μM 15N-CXCL12, SOFAST-HMQC
How it was run: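 Commercial recombinant human ¹⁵N-CXCL12. Each test compound was screened singly: 1 mM final in 0.5% (v/v) [D₆]DMSO, 99.5 μM final protein, with a DMSO control. Buffer was 50 mM sodium phosphate pH 6.0, 0.02% sodium azide, 10% D₂O. ¹H,¹⁵N SOFAST-HMQC at 25°C and 600 MHz with cryoprobe; 16 scans, 1024 × 210 complex points. Spectra were overlaid on the DMSO control.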

CXCL12, sequence (P48061 22-89 limits assumed): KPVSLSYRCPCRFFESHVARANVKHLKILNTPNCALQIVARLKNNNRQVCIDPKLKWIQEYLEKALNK

SMILES: Nc1cc2ccccc2cc1O [3-amino-2-naphthol]
- binding to Fis1 in library screen (Fis1 [1]): none of which bound appreciably

SMILES: Nc1ccc(O)cc1 [4-aminophenol]
- nonspecific NMR crosspeak broadening of Fis1 (Fis1 [1]): did not induce nonspecific NMR crosspeak broadening

SMILES: O=C1c2ccccc2C(=O)C1(O)O [ninhydrin]
- nonspecific NMR crosspeak broadening of Fis1 (Fis1 [1]): induce nonspecific NMR crosspeak broadening across all targets screened
- nonspecific NMR crosspeak broadening of CXCL12 (CXCL12): induce nonspecific NMR crosspeak broadening across all targets screened

Continued, in another order:

- binding to Fis1 in library screen (Fis1 [1]): none of which bound appreciably
SMILES: Nc1cccc2cccc(N)c12 [1,8-diaminonaphthalene]

- mass shift of Fis1 (Fis1 [2]): 119.7 Da
SMILES: Cc1cc(O)ccc1O [2-methylbenzene-1,4-diol]

- Kd (BRD4(BD2)): 1600 µM
SMILES: CC(=O)Nc1ccc(O)cc1 [acetaminophen]
- Kd [3]: 290 µM

- binding to Fis1 in library screen (Fis1 [1]): none of which bound appreciably
SMILES: NS(=O)(=O)c1ccc2ccccc2c1 [naphthalene-2-sulfonamide]
